Assay results reported in ChEMBL document CHEMBL3392996, “Non-transpeptidase binding arylthioether β-lactams active against Mycobacterium tuberculosis and Moraxella catarrhalis” (2015).
≈ marks a conversion by molar mass, not a printed value.

test system: Mycobacterium tuberculosis; test: Antimicrobial activity against Mycobacterium tuberculosis H37Rv incubated for 48 hrs by microdilution broth method; type: functional

Row | SMILES | MIC
1 | O=C1CCN1C(=O)NCc1ccccc1 | > 100 µg/mL
2 | O=C1CC(Sc2cccs2)N1 (racemic) | 6.25 µg/mL (≈ 33.7 µM)
3 | O=C1CC(Sc2ccccc2)N1 (racemic) | 25 µg/mL (≈ 139 µM)
4 | O=C1CC(Sc2ccccc2F)N1 (racemic) | 25 µg/mL (≈ 127 µM)
5 | O=C1CC(Sc2cccc(F)c2)N1 (racemic) | 100 µg/mL (≈ 507 µM)
6 | O=C1CC(Sc2ccc(F)cc2)N1 (racemic) | > 100 µg/mL
7 | O=C1CC(Sc2ccc(F)cc2F)N1 (racemic) | 3.13 µg/mL (≈ 14.5 µM)
8 | O=C1CC(Sc2ccc(F)c(F)c2)N1 (racemic) | 50 µg/mL (≈ 232 µM)
9 | O=C1CC(Sc2c(F)c(F)c(F)c(F)c2F)N1 (racemic) | > 100 µg/mL
10 | O=C1CC(Sc2ccc(F)cc2Cl)N1 (racemic) | 25 µg/mL (≈ 108 µM)
11 | O=C1CC(Sc2ccc(F)c(Cl)c2)N1 (racemic) | 25 µg/mL (≈ 108 µM)
12 | O=C1CC(Sc2ccc(Cl)cc2Cl)N1 (racemic) | 25 µg/mL (≈ 101 µM)
13 | O=C1CC(Sc2ccc([N+](=O)[O-])cc2)N1 (racemic) | 25 µg/mL (≈ 111 µM)
14 | O=C1CC(Sc2ccccc2C(F)(F)F)N1 (racemic) | ≥ 100 µg/mL
15 | O=C1CC(Sc2cccc(C(F)(F)F)c2)N1 (racemic) | 6.25 µg/mL (≈ 25.3 µM)
16 | O=C1CC(Sc2ccc(C(F)(F)F)cc2)N1 (racemic) | 12.5 µg/mL (≈ 50.6 µM)
17 | O=C1CC(Sc2cc(C(F)(F)F)cc(C(F)(F)F)c2)N1 (racemic) | > 100 µg/mL
18 | COc1ccccc1SC1CC(=O)N1 (racemic) | 250 µg/mL (≈ 1190 µM)
19 | COc1cccc(SC2CC(=O)N2)c1 (racemic) | > 100 µg/mL
20 | COc1ccc(SC2CC(=O)N2)cc1 (racemic) | 100 µg/mL (≈ 478 µM)
21 | COc1ccc(OC)c(SC2CC(=O)N2)c1 (racemic) | 250 µg/mL (≈ 1040 µM)
22 | COc1ccc(SC2CC(=O)N2)cc1OC (racemic) | 250 µg/mL (≈ 1040 µM)
23 | CSc1ccc(SC2CC(=O)N2)cc1 (racemic) | > 100 µg/mL
24 | O=C1CC(Sc2cccc3ccccc23)N1 (racemic) | > 250 µg/mL
25 | O=C1CC(Oc2ccc([N+](=O)[O-])cc2)N1 (racemic) | 25 µg/mL (≈ 120 µM)
26 | O=C1CC(Oc2ccc(C(F)(F)F)cc2)N1 (racemic) | 250 µg/mL (≈ 1080 µM)
27 | O=C1CC([Se]c2ccccc2)N1 (racemic) | 25 µg/mL (≈ 111 µM)
28 | C=CCSC1CC(=O)N1 (racemic) | > 200 µg/mL
29 | O=C1CC(Sc2ccc(F)cc2F)N1C(=O)NCc1ccccc1 (racemic) | 100 µg/mL (≈ 287 µM)

test system: Moraxella catarrhalis; test: Bactericidal activity against Moraxella catarrhalis clinical isolates incubated for 48 hrs by microdilution broth method and standard plating method; type: functional
How it was run: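 Broth microdilution in Mueller-Hinton broth, 2-fold series from 500 to 15.6 μg/ml, with DMSO-only controls, 37 °C for 48 h. Wells showing no growth were plated (10 μL) on MH agar. MBC was the lowest concentration giving no growth on plating. Run in quadruplicate.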

Row | SMILES | MBC
30 | O=C1CC(Sc2cccs2)N1 (racemic) | 100 µg/mL (≈ 540 µM)
31 | O=C1CC(Sc2ccc(F)cc2F)N1 (racemic) | 3.13 µg/mL (≈ 14.5 µM)
32 | O=C1CC(Sc2ccc(F)c(F)c2)N1 (racemic) | 50 µg/mL (≈ 232 µM)
33 | O=C1CC(Sc2c(F)c(F)c(F)c(F)c2F)N1 (racemic) | 1.5 µg/mL (≈ 5.57 µM)
34 | O=C1CC(Sc2ccc(F)cc2Cl)N1 (racemic) | 50 µg/mL (≈ 216 µM)
35 | O=C1CC(Sc2ccc(F)c(Cl)c2)N1 (racemic) | 25 µg/mL (≈ 108 µM)
36 | O=C1CC(Sc2ccc(Cl)cc2Cl)N1 (racemic) | 6.25 µg/mL (≈ 25.2 µM)
37 | O=C1CC(Sc2ccc([N+](=O)[O-])cc2)N1 (racemic) | 12.5 µg/mL (≈ 55.7 µM)
38 | O=C1CC(Sc2ccccc2C(F)(F)F)N1 (racemic) | 1.5 µg/mL (≈ 6.07 µM)
39 | O=C1CC(Sc2ccc(C(F)(F)F)cc2)N1 (racemic) | 100 µg/mL (≈ 404 µM)
40 | O=C1CC(Sc2cc(C(F)(F)F)cc(C(F)(F)F)c2)N1 (racemic) | 100 µg/mL (≈ 317 µM)
41 | COc1ccccc1SC1CC(=O)N1 (racemic) | > 200 µg/mL
42 | COc1cccc(SC2CC(=O)N2)c1 (racemic) | > 200 µg/mL
43 | COc1ccc(SC2CC(=O)N2)cc1 (racemic) | > 200 µg/mL
44 | COc1ccc(OC)c(SC2CC(=O)N2)c1 (racemic) | > 200 µg/mL
45 | COc1ccc(SC2CC(=O)N2)cc1OC (racemic) | 200 µg/mL (≈ 836 µM)
46 | CSc1ccc(SC2CC(=O)N2)cc1 (racemic) | 100 µg/mL (≈ 444 µM)
47 | O=C1CC(Sc2cccc3ccccc23)N1 (racemic) | > 200 µg/mL
48 | O=C1CC(Oc2ccc([N+](=O)[O-])cc2)N1 (racemic) | 50 µg/mL (≈ 240 µM)
49 | O=C1CC(Oc2ccc(C(F)(F)F)cc2)N1 (racemic) | 200 µg/mL (≈ 865 µM)
50 | O=C1CC([Se]c2ccccc2)N1 (racemic) | 6.25 µg/mL (≈ 27.6 µM)
51 | O=C1CC(Sc2ccc(F)cc2F)N1C(=O)NCc1ccccc1 (racemic) | 1.63 µg/mL (≈ 4.68 µM)

test system: Moraxella catarrhalis; test: Antimicrobial activity against Moraxella catarrhalis clinical isolates incubated for 48 hrs by microdilution broth method; type: functional
How it was run: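 Stocks in DMSO were diluted at least 10-fold into Mueller-Hinton broth, then 2-fold serially diluted in MH from 500 to 15.6 μg/ml. Bacteria were added, with DMSO-only dilution controls, and incubated at 37 °C for 48 h. Growth was scored at 24 and 48 h. MIC was the lowest concentration with no growth. Run in quadruplicate.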

Row | SMILES | MIC
52 | O=C1CCN1C(=O)NCc1ccccc1 | > 100 µg/mL
53 | O=C1CC(Sc2cccs2)N1 (racemic) | 25 µg/mL (≈ 135 µM)
54 | O=C1CC(Sc2ccccc2)N1 (racemic) | > 200 µg/mL
55 | O=C1CC(Sc2ccccc2F)N1 (racemic) | 200 µg/mL (≈ 1010 µM)
56 | O=C1CC(Sc2cccc(F)c2)N1 (racemic) | > 200 µg/mL
57 | O=C1CC(Sc2ccc(F)cc2)N1 (racemic) | > 200 µg/mL
58 | O=C1CC(Sc2ccc(F)cc2F)N1 (racemic) | 1.5 µg/mL (≈ 6.97 µM)
59 | O=C1CC(Sc2ccc(F)c(F)c2)N1 (racemic) | 50 µg/mL (≈ 232 µM)
60 | O=C1CC(Sc2c(F)c(F)c(F)c(F)c2F)N1 (racemic) | 1.5 µg/mL (≈ 5.57 µM)
61 | O=C1CC(Sc2ccc(F)cc2Cl)N1 (racemic) | 12.5 µg/mL (≈ 54 µM)
62 | O=C1CC(Sc2ccc(F)c(Cl)c2)N1 (racemic) | 12.5 µg/mL (≈ 54 µM)
63 | O=C1CC(Sc2ccc(Cl)cc2Cl)N1 (racemic) | 6.25 µg/mL (≈ 25.2 µM)
64 | O=C1CC(Sc2ccc([N+](=O)[O-])cc2)N1 (racemic) | 6.25 µg/mL (≈ 27.9 µM)
65 | O=C1CC(Sc2ccccc2C(F)(F)F)N1 (racemic) | 1.5 µg/mL (≈ 6.07 µM)
66 | O=C1CC(Sc2cccc(C(F)(F)F)c2)N1 (racemic) | 200 µg/mL (≈ 809 µM)
67 | O=C1CC(Sc2ccc(C(F)(F)F)cc2)N1 (racemic) | 100 µg/mL (≈ 404 µM)
68 | O=C1CC(Sc2cc(C(F)(F)F)cc(C(F)(F)F)c2)N1 (racemic) | 12.5 µg/mL (≈ 39.7 µM)
69 | COc1ccccc1SC1CC(=O)N1 (racemic) | 100 µg/mL (≈ 478 µM)
70 | COc1cccc(SC2CC(=O)N2)c1 (racemic) | 100 µg/mL (≈ 478 µM)
71 | COc1ccc(SC2CC(=O)N2)cc1 (racemic) | 200 µg/mL (≈ 956 µM)
72 | COc1ccc(OC)c(SC2CC(=O)N2)c1 (racemic) | 100 µg/mL (≈ 418 µM)
73 | COc1ccc(SC2CC(=O)N2)cc1OC (racemic) | 200 µg/mL (≈ 836 µM)
74 | CSc1ccc(SC2CC(=O)N2)cc1 (racemic) | 100 µg/mL (≈ 444 µM)
75 | O=C1CC(Sc2cccc3ccccc23)N1 (racemic) | 100 µg/mL (≈ 436 µM)
76 | O=C1CC(Oc2ccc([N+](=O)[O-])cc2)N1 (racemic) | 50 µg/mL (≈ 240 µM)
77 | O=C1CC(Oc2ccc(C(F)(F)F)cc2)N1 (racemic) | 200 µg/mL (≈ 865 µM)
78 | O=C1CC([Se]c2ccccc2)N1 (racemic) | 6.25 µg/mL (≈ 27.6 µM)
79 | C=CCSC1CC(=O)N1 (racemic) | > 200 µg/mL
80 | O=C1CC(Sc2ccc(F)cc2F)N1C(=O)NCc1ccccc1 (racemic) | 1.63 µg/mL (≈ 4.68 µM)
